pEC50, pIC50, pKi: −log10 of the molar value. Active and inactive are the calls of the source. No cut-off for these calls is given here.
Assays:
[1] = molecular target: T1, Cannabinoid receptor 2 (Homo sapiens, UniProt P34972); assay: Agonist activity at N-terminal HA-tagged human CB2 receptor expressed in HEK293 cells transfected with YFP-Epac-RLuc assessed as decrease in forskolin-stimulated cAMP level by BRET assay; assay type: functional, cell-based
Procedure, shortened: (§1)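 BRET cAMP biosensor read-out in HEK293 cells expressing HA-tagged human CB1 or CB2, with forskolin stimulation (5 µM). Concentration-response curves; area-under-curve values normalised to forskolin alone = 100% and basal = 0%. EC50 taken for agonists and IC50 for inverse agonists. Mean of at least three independent experiments, each point in duplicate.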

[2] = molecular target: T2, Free fatty acid receptor 4 (Homo sapiens) (UniProt Q5NUL3); assay: Agonist activity at GPR120 (unknown origin); assay type: functional
T2 sequence (whole entry): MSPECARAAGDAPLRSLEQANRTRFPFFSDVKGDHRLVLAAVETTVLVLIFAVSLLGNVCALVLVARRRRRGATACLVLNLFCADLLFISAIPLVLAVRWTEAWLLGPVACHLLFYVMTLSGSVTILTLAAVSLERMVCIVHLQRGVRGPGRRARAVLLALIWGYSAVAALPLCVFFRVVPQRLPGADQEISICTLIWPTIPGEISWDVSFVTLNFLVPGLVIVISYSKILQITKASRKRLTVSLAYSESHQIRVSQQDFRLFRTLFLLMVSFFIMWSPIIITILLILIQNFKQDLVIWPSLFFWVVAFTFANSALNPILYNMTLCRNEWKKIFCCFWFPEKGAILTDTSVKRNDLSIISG

[3] = molecular target: T3, Cannabinoid receptor 1 (Homo sapiens, UniProt P21554); assay: Displacement of [3H]CP55,940 from N-terminal HA-tagged human CB1 receptor expressed in HEK293 cell membranes after 1 hr by microbeta scintillation counting method; settings: read-out: Ki
[4] = molecular target: T3, Cannabinoid receptor 1; assay: Agonist activity at N-terminal HA-tagged human CB1 receptor expressed in HEK293 cells transfected with YFP-Epac-RLuc assessed as decrease in forskolin-stimulated cAMP level at 10 uM by BRET assay; assay type: functional, cell-based
Procedure, shortened: (§2)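 Single-concentration screen at 10 µM in CB receptor-expressing HEK293 cells, run with and without CP55,940 as reference agonist. Forskolin-stimulated cAMP read by BRET biosensor. A fall in cAMP is scored as agonism and a rise as inverse agonism.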

[5] = tested on: Leishmania donovani; assay: Growth inhibition of Leishmania donovani; assay type: functional, organism-based
[6] = molecular target: T3, Cannabinoid receptor 1; assay: Agonist activity at N-terminal HA-tagged human CB1 receptor expressed in HEK293 cells transfected with YFP-Epac-RLuc assessed as decrease in forskolin-stimulated cAMP level by BRET assay relative to control; assay type: functional, cell-based; procedure, shortened: as §1
[7] = molecular target: T3, Cannabinoid receptor 1; assay: Agonist activity at N-terminal HA-tagged human CB1 receptor expressed in HEK293 cells transfected with YFP-Epac-RLuc assessed as decrease in forskolin-stimulated cAMP level by BRET assay; assay type: functional, cell-based; procedure, shortened: as §1
[8] = molecular target: T1, Cannabinoid receptor 2; assay: Displacement of [3H]CP55,940 from N-terminal HA-tagged human CB2 receptor expressed in HEK293 cell membranes at 10 uM after 1 hr by microbeta scintillation counting method relative to control
Procedure, shortened: (§3)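 Single-point competition screen against [3H]CP55,940 in HEK293 cells over-expressing 3HA-tagged hCB2 or hCB1. Compounds giving more than 50% displacement went on to full concentration-response curves.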

[9] = tested on: HEK293; assay: Effect on forskolin-stimulated cAMP level in HEK293 cells at 1 uM by BRET assay relative to control; assay type: ADME, cell-based; settings: human, hek293, 1 µM
Procedure, shortened: (§4)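 Wild-type HEK293 cells lacking transfected receptor, tested at 10 µM and 1 µM. Forskolin-stimulated cAMP measured by BRET as a check that responses are receptor-mediated.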

[10] = tested on: HEK293; assay: Effect on forskolin-stimulated cAMP level in HEK293 cells at 10 uM by BRET assay relative to control; assay type: ADME, cell-based; settings: human, hek293, 10 µM; procedure, shortened: as §4
[11] = molecular target: T3, Cannabinoid receptor 1; assay: Displacement of [3H]CP55,940 from N-terminal HA-tagged human CB1 receptor expressed in HEK293 cell membranes at 10 uM after 1 hr by microbeta scintillation counting method relative to control; procedure, shortened: as §3
[12] = molecular target: Interleukin-17A (Homo sapiens) (UniProt Q16552); assay: Inhibition of IL-17 (unknown origin) assessed as disruption of IL-17 protein-protein interaction
[13] = molecular target: T1, Cannabinoid receptor 2; assay: Agonist activity at N-terminal HA-tagged human CB2 receptor expressed in HEK293 cells transfected with YFP-Epac-RLuc assessed as decrease in forskolin-stimulated cAMP level by BRET assay relative to control; assay type: functional, cell-based; procedure, shortened: as §1
[14] = molecular target: T4, Nicotinamide N-methyltransferase (Homo sapiens) (UniProt P40261); assay: Inhibition of NNMT (unknown origin)
T4 sequence (whole entry): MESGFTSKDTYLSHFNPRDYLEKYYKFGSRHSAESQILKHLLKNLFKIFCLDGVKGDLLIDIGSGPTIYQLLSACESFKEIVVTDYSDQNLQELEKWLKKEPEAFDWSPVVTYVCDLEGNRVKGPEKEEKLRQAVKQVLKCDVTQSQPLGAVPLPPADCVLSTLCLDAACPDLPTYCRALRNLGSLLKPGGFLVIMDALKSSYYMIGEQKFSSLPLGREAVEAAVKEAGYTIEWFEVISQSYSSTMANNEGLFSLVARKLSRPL

[15] = molecular target: T1, Cannabinoid receptor 2; assay: Displacement of [3H]CP55,940 from N-terminal HA-tagged human CB2 receptor expressed in HEK293 cell membranes after 1 hr by microbeta scintillation counting method; settings: read-out: Ki
[16] = molecular target: T1, Cannabinoid receptor 2; assay: Agonist activity at N-terminal HA-tagged human CB2 receptor expressed in HEK293 cells transfected with YFP-Epac-RLuc assessed as decrease in forskolin-stimulated cAMP level at 10 uM by BRET assay; assay type: functional, cell-based; procedure, shortened: as §2
[17] = molecular target: Potassium voltage-gated channel subfamily KQT member 2 (Homo sapiens) (UniProt O43526); assay: Agonist activity at KCNQ2 (unknown origin)
[18] = molecular target: Proprotein convertase subtilisin/kexin type 9 (Homo sapiens) (UniProt Q8NBP7); assay: Inhibition of PCSK9 (unknown origin)
[19] = molecular target: T5, Potassium voltage-gated channel subfamily KQT member 3 (Homo sapiens) (UniProt O43525); assay: Agonist activity at KCNQ3 (unknown origin)
T5 sequence (whole entry): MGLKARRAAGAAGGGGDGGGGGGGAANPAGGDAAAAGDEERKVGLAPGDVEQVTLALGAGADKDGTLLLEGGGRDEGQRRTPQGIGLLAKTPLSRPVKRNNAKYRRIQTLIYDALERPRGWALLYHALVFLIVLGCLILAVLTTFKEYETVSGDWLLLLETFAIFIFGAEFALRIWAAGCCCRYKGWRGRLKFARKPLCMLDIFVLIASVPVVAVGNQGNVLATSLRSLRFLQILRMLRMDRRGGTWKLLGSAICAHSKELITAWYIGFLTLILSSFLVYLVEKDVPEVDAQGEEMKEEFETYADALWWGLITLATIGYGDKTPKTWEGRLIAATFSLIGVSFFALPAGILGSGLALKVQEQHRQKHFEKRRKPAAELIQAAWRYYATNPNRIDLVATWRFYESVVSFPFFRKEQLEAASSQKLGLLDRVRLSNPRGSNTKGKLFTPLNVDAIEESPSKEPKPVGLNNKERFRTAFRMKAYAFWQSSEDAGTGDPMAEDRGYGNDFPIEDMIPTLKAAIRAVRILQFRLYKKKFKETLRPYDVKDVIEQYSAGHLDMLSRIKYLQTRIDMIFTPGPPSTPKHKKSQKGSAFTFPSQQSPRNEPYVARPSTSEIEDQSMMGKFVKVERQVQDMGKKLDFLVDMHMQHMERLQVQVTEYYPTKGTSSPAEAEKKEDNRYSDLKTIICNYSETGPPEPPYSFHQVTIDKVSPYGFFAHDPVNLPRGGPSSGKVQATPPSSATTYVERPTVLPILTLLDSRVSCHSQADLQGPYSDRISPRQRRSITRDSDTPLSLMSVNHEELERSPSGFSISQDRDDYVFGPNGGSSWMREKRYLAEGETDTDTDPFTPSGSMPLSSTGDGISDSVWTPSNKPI

[20] = molecular target: T1, Cannabinoid receptor 2; assay: Inverse agonist activity at N-terminal HA-tagged human CB2 receptor expressed in HEK293 cells transfected with YFP-Epac-RLuc assessed as increase in forskolin-stimulated cAMP level at 10 uM by BRET assay; assay type: functional, cell-based
[21] = molecular target: T1, Cannabinoid receptor 2; assay: Inverse agonist activity at N-terminal HA-tagged human CB2 receptor expressed in HEK293 cells transfected with YFP-Epac-RLuc assessed as increase in forskolin-stimulated cAMP level by BRET assay; assay type: functional, cell-based; procedure, shortened: as §1
[22] = molecular target: T1, Cannabinoid receptor 2; assay: Inverse agonist activity at N-terminal HA-tagged human CB2 receptor expressed in HEK293 cells transfected with YFP-Epac-RLuc assessed as increase in forskolin-stimulated cAMP level by BRET assay relative to control; assay type: functional, cell-based; procedure, shortened: as §1
[23] = molecular target: T3, Cannabinoid receptor 1; assay: Activity at N-terminal HA-tagged human CB1 receptor expressed in HEK293 cells transfected with YFP-Epac-RLuc assessed as effect on forskolin-stimulated cAMP level by BRET assay; assay type: functional, cell-based; procedure, shortened: as §1
[24] = molecular target: T3, Cannabinoid receptor 1; assay: Activity at N-terminal HA-tagged human CB1 receptor expressed in HEK293 cells transfected with YFP-Epac-RLuc assessed as effect on forskolin-stimulated cAMP level by BRET assay relative to control; assay type: functional, cell-based; procedure, shortened: as §1

T1 sequence (P34972 whole entry): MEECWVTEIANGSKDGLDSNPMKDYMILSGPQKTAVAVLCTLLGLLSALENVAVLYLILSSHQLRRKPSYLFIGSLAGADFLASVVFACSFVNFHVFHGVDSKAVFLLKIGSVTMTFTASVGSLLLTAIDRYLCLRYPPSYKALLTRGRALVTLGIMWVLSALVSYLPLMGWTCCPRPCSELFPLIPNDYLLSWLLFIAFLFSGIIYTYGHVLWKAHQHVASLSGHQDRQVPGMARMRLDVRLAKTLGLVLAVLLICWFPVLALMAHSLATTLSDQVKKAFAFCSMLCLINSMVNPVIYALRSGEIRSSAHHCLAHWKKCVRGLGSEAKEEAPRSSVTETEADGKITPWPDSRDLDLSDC
T3 sequence (P21554 whole entry): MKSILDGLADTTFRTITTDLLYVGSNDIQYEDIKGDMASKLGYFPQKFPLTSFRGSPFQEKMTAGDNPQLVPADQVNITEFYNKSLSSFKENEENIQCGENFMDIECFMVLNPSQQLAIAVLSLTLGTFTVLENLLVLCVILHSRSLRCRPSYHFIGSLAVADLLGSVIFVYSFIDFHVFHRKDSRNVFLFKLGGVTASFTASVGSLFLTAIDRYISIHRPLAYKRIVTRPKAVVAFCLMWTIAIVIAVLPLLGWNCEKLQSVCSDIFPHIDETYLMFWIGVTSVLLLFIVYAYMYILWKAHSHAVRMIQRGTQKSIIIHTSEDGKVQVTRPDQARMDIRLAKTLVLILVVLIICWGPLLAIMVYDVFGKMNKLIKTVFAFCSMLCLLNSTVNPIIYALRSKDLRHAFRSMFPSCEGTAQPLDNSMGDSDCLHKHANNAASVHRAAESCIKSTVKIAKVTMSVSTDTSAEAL
Potassium voltage-gated channel subfamily KQT member 2 (Homo sapiens), sequence (O43526 whole entry): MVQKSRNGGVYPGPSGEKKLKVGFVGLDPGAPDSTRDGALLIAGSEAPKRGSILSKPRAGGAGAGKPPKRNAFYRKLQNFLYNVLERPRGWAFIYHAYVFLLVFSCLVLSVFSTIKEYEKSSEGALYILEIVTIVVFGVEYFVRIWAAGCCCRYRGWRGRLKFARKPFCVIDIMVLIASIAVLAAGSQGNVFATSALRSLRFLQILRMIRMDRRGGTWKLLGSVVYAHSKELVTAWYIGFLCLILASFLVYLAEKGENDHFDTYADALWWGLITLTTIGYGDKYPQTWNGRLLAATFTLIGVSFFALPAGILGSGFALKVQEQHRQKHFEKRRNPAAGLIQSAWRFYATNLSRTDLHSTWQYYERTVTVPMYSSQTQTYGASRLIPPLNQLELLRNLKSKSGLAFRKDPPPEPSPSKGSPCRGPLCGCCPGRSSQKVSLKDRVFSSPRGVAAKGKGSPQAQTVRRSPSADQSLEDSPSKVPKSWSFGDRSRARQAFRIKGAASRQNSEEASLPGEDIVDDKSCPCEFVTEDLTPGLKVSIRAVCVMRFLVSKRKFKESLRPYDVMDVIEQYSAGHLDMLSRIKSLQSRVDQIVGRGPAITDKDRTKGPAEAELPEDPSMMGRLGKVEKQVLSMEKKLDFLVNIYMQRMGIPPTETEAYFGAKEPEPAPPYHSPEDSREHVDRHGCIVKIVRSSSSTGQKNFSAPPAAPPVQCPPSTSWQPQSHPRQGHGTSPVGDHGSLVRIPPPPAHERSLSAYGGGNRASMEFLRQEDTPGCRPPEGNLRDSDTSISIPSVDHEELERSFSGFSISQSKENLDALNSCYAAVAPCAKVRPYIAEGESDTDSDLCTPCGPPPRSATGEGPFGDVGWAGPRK
Proprotein convertase subtilisin/kexin type 9 (Homo sapiens), sequence (Q8NBP7 31-152 limits assumed): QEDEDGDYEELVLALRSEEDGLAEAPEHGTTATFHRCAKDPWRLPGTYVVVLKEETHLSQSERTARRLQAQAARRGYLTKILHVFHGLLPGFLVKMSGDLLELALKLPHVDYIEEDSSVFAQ
Proprotein convertase subtilisin/kexin type 9 (Homo sapiens), sequence (Q8NBP7 153-692 limits assumed): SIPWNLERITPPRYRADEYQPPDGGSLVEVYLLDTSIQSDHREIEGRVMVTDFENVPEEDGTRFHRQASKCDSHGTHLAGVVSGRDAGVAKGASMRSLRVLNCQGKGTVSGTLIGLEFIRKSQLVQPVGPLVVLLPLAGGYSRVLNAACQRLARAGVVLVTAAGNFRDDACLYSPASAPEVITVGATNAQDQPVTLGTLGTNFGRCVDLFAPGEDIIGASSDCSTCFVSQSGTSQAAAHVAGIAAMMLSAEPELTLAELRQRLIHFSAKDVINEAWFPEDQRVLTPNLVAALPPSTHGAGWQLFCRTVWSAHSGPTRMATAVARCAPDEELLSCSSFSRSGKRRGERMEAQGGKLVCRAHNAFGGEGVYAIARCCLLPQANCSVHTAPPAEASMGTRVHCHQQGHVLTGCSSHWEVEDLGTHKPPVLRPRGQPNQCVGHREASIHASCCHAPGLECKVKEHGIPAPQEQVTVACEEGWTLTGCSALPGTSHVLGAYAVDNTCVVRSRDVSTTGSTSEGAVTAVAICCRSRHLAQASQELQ
Interleukin-17A (Homo sapiens), sequence (Q16552 whole entry): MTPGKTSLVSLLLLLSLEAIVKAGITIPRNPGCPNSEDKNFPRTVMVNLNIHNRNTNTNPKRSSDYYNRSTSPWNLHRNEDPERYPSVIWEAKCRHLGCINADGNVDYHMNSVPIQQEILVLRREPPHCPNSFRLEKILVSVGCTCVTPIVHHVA

Structure (SMILES): COc1ccc(C(=O)c2cn(CC3CCOCC3)c3ccc(O)cc23)cc1
- pEC50 [1]: 8.36
- Activity [2]: inactive
- pKi [3]: 5.85
- Activity [4]: Active
- growth inhibition (GI) [5]: inactive
- Emax [6]: 62.2%
- pEC50 [7]: 7.20
- inhibition [8]: > 50%
- Activity [9]: 105.5%
- Activity [10]: 109.6%
- inhibition [11]: > 50%
- inhibition [12]: inactive
- Emax [13]: 65.7%
- inhibition [14]: inactive
- pKi [15]: 6.92
- Activity [16]: Active
- Activity [17]: inactive
- inhibition [18]: inactive
- Activity [19]: inactive

Structure (SMILES): COc1ccc(C(=O)c2cn(CC3CCOCC3)c3c(OCCCCCCNC(C)=O)cccc23)cc1
- pKi [3]: 5.41
- Activity [4]: Active
- Activity [20]: Active
- Emax [6]: 74.3%
- pIC50 [21]: < 5.00
- inhibition [8]: > 50%
- Activity [9]: 114.8%
- Activity [10]: 128%
- inhibition [11]: > 50%
- pKi [15]: 5.71
- Emax [22]: 151%

Structure (SMILES): Cc1ccc(Cn2nc(C(=O)N[C@@H]3C(C)(C)[C@@H]4CC[C@@]3(C)C4)cc2-c2ccc(Cl)c(C)c2)cc1
- Activity [23]: inactive
- Emax [24]: inactive
- Activity [9]: 99.8%
- Activity [10]: 94.5%
- Emax [22]: 212%

Structure (SMILES): CCCOc1cccc2c(C(=O)c3ccc(OC)cc3)cn(CC3CCOCC3)c12
- Activity [23]: inactive
- pKi [3]: 6.30
- Emax [24]: inactive
- Activity [20]: Active
- pIC50 [21]: 7.51
- inhibition [8]: > 50%
- Activity [9]: 105.4%
- Activity [10]: 133.9%
- inhibition [11]: > 50%
- pKi [15]: 8.24
- Emax [22]: 263%
